Data as given in ChEMBL document CHEMBL1250434, “A novel achiral seco-cyclopropylpyrido[e]indolone (CPyI) analog of CC-1065 and the duocarmycins: synthesis, DNA interactions, in vivo anticancer and anti-parasitic evaluation” (Bioorg Med Chem, 2010).

Columns and labels:
[1] = Cytotoxicity against mouse B16F0 cells after 3 days by MTT assay; type: functional, cell-based; conditions: B16F0, 72 h
How it was run: (§1)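 Murine tumour cells under continuous drug exposure for 3 days. Growth inhibition measured by MTT assay. IC50 is the concentration inhibiting growth by 50%.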

Trypanosoma brucei = assay: Antimicrobial activity against procyclic form of Trypanosoma brucei 427 assessed as inhibition of cell proliferation after 72 hrs by alamar blue assay; type: functional, organism-based; conditions: Trypanosoma brucei, 427, 72 h
How it was run: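 T. brucei 427 procyclic forms grown in SDM 79 medium with 0.03 nM to 64 µM compound for 72 h at 26 °C. Proliferation read by Alamar blue reduction after a further 15 h, fluorescence ex 530/em 590 nm.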

Nucleic Acid = assay: Binding affinity to pUC18 DNA assessed as DNA alkylating activity after 5 hrs by thermal cleavage assay; type: nucleic-acid assay; conditions: Escherichia coli
How it was run: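 PCR probe from the 749–956 region of pUC18. DNA precipitated and lyophilised, then heated at 90 °C for 30 min in sodium citrate buffer (pH 7.2) to cleave at alkylated adenines. Fragments resolved by electrophoresis.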

Leishmania mexicana = assay: Antimicrobial activity against promastigotes of Leishmania mexicana assessed as inhibition of cell proliferation after 72 hrs by alamar blue assay; type: functional, organism-based
How it was run: (§2)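 Promastigotes at 5 × 10^4 cells/well in DME-L medium with 10% heat-inactivated FBS, hemin, xanthine and penicillin-streptomycin. Exposed to 0.03 nM to 64 µM compound for 72 h at 26 °C. Alamar blue added, incubated 15 h, dye reduction read by fluorescence ex 530/em 590 nm.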

L1210 = assay: Cytotoxicity against mouse L1210 cells after 3 days by MTT assay; type: functional, cell-based; conditions: L1210, 72 h; how it was run: as §1
Plasmodium falciparum = assay: Antimicrobial activity against Plasmodium falciparum infected in human erythrocytes assessed as growth inhibition; type: functional, organism-based
How it was run: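 P. falciparum grown in human erythrocytes at 3–5% hematocrit in complete medium. In vitro growth assay at six concentrations, in triplicate, in three independent experiments.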

Leishmania donovani = assay: Antimicrobial activity against promastigotes of Leishmania donovani assessed as inhibition of cell proliferation after 72 hrs by alamar blue assay; type: functional, organism-based; how it was run: as §2

Row | SMILES | IC50 [1] | IC50 (Trypanosoma brucei) | Activity (Nucleic Acid) | IC50 (Leishmania mexicana) | IC50 (L1210) | IC50 (Plasmodium falciparum) | IC50 (Leishmania donovani)
1 | COc1cc2cc(C(=O)N3CC(CCl)c4c3cc(O)c3ccccc43)[nH]c2c(OC)c1OC (stereo not given) | 78 nM | – | – | – | – | – | –
2 | COc1cc2cc(C(=O)Nc3cc(N)c4ccccc4c3CCCl)[nH]c2c(OC)c1OC [CENTANAMYCIN] | 27 nM | 1.9 nM | Dose-dependent effect | 1020 nM | 55 nM | 1.8 nM | 13 nM
3 | COc1cc2cc(C(=O)Nc3cc(O)c4ccccc4c3CCCl)[nH]c2c(OC)c1OC | 150 nM | – | – | – | 180 nM | – | –
